Laboratory results reported in ChEMBL document CHEMBL4024804 (J Med Chem, 2018).
The source made the active and inactive calls. The rule behind the calls is not given here.

Key:
[1] = test system: A-375; assay: Cytotoxicity against human A375 cells after 72 hrs by MTS assay; format: functional, cell-based; conditions: A-375, 72 h
Procedure, shortened: (§1)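 Melanoma cells grown in DMEM with 10% FBS and seeded at 1800–3500 cells per well, then incubated overnight. Cells treated for 72 h with 10 concentrations from 0.03 nM to 1 μM, with DMSO vehicle, in four replicates. MTS added for at least 1 h at 37 °C and absorbance read at 490 nm. IC50 obtained by nonlinear regression.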

[2] = test system: M14; assay: Cytotoxicity against human M14 cells after 72 hrs by MTS assay; format: functional, cell-based; conditions: M14, 72 h; procedure, shortened: as §1
[3] = test system: RPMI-7951; assay: Cytotoxicity against human RPMI7951 cells after 72 hrs by MTS assay; format: functional, cell-based; conditions: RPMI-7951, 72 h; procedure, shortened: as §1
[4] = test system: A-375; assay: Antimigratory activity in human A375 cells assessed as wound closure at 5 nM after 22 hrs (reference value: 60.7 +/- […]); format: functional
[5] = test system: A-375; assay: Antimigratory activity in human A375 cells assessed as wound closure at 25 nM after 22 hrs (reference value: 60.7 +/- […]); format: functional
[6] = test system: RPMI-7951; assay: Antimigratory activity in human RPMI7951 cells assessed as wound closure at 25 nM after 18 hrs (reference value: 71.8 +/- 1.8%); format: functional
[7] = test system: RPMI-7951; assay: Antimigratory activity in human RPMI7951 cells at 5 nM after 18 hrs by wound healing assay; format: functional, cell-based
[8] = test system: Liver; assay: Half life in human liver microsomes by UPLC-MS analysis; format: ADME, microsome
Procedure, shortened: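 Compound at 10 mM in DMSO diluted into human liver microsomes (0.6381 mg/mL protein) in 0.1 M potassium phosphate pH 7.4 with EDTA. NADPH regenerating system added, incubated at 37 °C for 0–4 h in triplicate. Quenched with cold acetonitrile containing warfarin as internal standard, analysed by UPLC–MS SIR. ke from log-linear regression; t1/2 = ln 2/ke.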

[9] = Acute toxicity in nude mouse administered as qd for 5 days; conditions: in vivo
Procedure, shortened: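 Nude mice, 6–8 weeks old; compound formulated in PEG300 and given as five continuous daily administrations, then monitored for acute toxicity. A single-dose acute MTD was estimated first.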

[10] = test system: A-375; assay: Antitumor activity against human A375 cells xenografted in nude mouse assessed as tumor growth inhibition at 15 mg/kg, ip administered every other day for 2 weeks relative to control; format: functional; conditions: A-375, ip, 336 h, read-out: TGI
Procedure, shortened: (§2)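 Nude mice 6–8 weeks old; 2 × 10^6 A375 cells in FBS-free medium with Matrigel injected sc into dorsal flank. At about 100 mm3 mice were randomized, n = 8. Drug in 2:1 PEG300/PBS given ip every other day. Volume measured by caliper three times weekly (a × b2 × 0.5).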

[11] = test system: A-375; assay: Antitumor activity against human A375 cells xenografted in nude mouse assessed as decrease in tumor weight at 30 mg/kg, ip administered every other day for 2 weeks; format: functional, organism-based
Procedure, shortened: (§3)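 Nude mice (6–8 weeks) injected subcutaneously in dorsal flank with 2 × 10^6 A375 cells in Matrigel. At ~100 mm3, randomized (n = 8). Compound given ip every other day in 2:1 PEG300/PBS; vehicle equal parts PEG300/PBS. Tumors weighed at sacrifice; mean ± SEM, ANOVA with Dunnett's test versus vehicle.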

[12] = test system: A-375; assay: Induction of apoptosis in human A375 cells xenografted in nude mouse assessed as increase in cleaved caspase-3 levels at 15 mg/kg, ip administered every other day for 2 weeks by immunohistochemical analysis; format: functional, organism-based
Procedure, shortened: (§4)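 Formalin-fixed, paraffin-embedded A375 xenograft tumors from mice dosed ip every other day (2:1 PEG300/PBS). Serial sections immunostained with rabbit anti-cleaved caspase 3 antibody by the ABC-DAB method.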

[13] = test system: A-375; assay: Induction of morphological changes in human A375 cells xenografted in nude mouse assessed as less microvessel density at 15 mg/kg, ip administered every other day for 2 weeks by immunohistochemical analysis; format: functional, organism-based
[14] = test system: Tubulin (Sus scrofa); assay: Inhibition of tubulin (porcine brain) polymerization measured every min for 50 mins
[15] = species: Homo sapiens; assay: Inhibition of tubulin polymerization in human WM164 cells assessed as fragmentation of microtubules at 100 nM after 18 hrs using DAPI by immunofluorescence-based confocal microscopic method; format: cell-based
Procedure, shortened: (§5)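 WM164 cells on glass coverslips (125 000 cells/well), incubated overnight, treated 18 h with 100 nM compound or DMSO vehicle. Stained with anti-α-tubulin and Alexa Fluor 647 anti-mouse IgG, mounted in DAPI-containing medium, and imaged by confocal microscopy.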

[16] = species: Homo sapiens; assay: Inhibition of tubulin polymerization in human WM164 cells assessed as decrease in polymeric tubulin filaments at 100 nM after 18 hrs using DAPI by immunofluorescence-based confocal microscopic method; format: cell-based; procedure, shortened: as §5
[17] = species: Homo sapiens; assay: Inhibition of tubulin polymerization in human WM164 cells assessed as increase in cytoplasmic soluble tubulin levels at 100 nM after 18 hrs using DAPI by immunofluorescence-based confocal microscopic method; format: cell-based; procedure, shortened: as §5
[18] = test system: RPMI-7951; assay: Antimigratory activity in human RPMI7951 cells assessed as wound closure at 5 nM after 18 hrs (reference value: 71.8 +/- 1.8%); format: functional
[19] = test system: A-375; assay: Antitumor activity against human A375 cells xenografted in nude mouse assessed as tumor growth inhibition at 30 mg/kg, ip administered every other day for 2 weeks relative to control; format: functional; conditions: A-375, ip, 336 h, read-out: TGI; procedure, shortened: as §2
[20] = test system: A-375; assay: Antitumor activity against human A375 cells xenografted in nude mouse assessed as decrease in tumor weight at 15 mg/kg, ip administered every other day for 2 weeks; format: functional, organism-based; procedure, shortened: as §3
[21] = test system: A-375; assay: Induction of apoptosis in human A375 cells xenografted in nude mouse assessed as increase in cleaved caspase-3 levels at 30 mg/kg, ip administered every other day for 2 weeks by immunohistochemical analysis; format: functional, organism-based; procedure, shortened: as §4
[22] = test system: A-375; assay: Induction of morphological changes in human A375 cells xenografted in nude mouse assessed as less microvessel density at 30 mg/kg, ip administered every other day for 2 weeks by immunohistochemical analysis; format: functional, organism-based
[23] = test system: PC-3; assay: Cytotoxicity against human PC3 cells after 72 hrs by MTS assay; format: functional, cell-based; conditions: PC-3, 72 h
Procedure, shortened: (§6)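 Cells treated 72 h at 10 concentrations, 0.03 nM–1 μM, n = 4. MTS read at 490 nm; IC50 by nonlinear regression. RI = resistant IC50 / parental IC50.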

[24] = Cytotoxicity against human PC3-TxR cells after 72 hrs by MTS assay; format: functional, cell-based; procedure, shortened: as §6
[25] = Resistance index, ratio of IC50 for human PC3-TxR cells to IC50 for human PC3 cells; format: functional
Procedure, shortened: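 Cells were treated 72 h with 10 concentrations from 0.03 nM to 1 μM, four replicates, A490 read. IC50 by nonlinear regression. RI = IC50 resistant / IC50 parental.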

[26] = test system: DU-145; assay: Cytotoxicity against human DU145 cells after 72 hrs by MTS assay; format: functional, cell-based; conditions: DU-145, 72 h; procedure, shortened: as §6
[27] = Cytotoxicity against human DU145-TxR cells after 72 hrs by MTS assay; format: functional, cell-based; procedure, shortened: as §6
[28] = Resistance index, ratio of IC50 for human DU145-TxR cells to IC50 for human DU145 cells; format: functional; procedure, shortened: as §6
[29] = Antitumor activity against human PC3-TxR cells xenografted in nude mouse assessed as tumor growth inhibition at 30 mg/kg, ip administered every other day for 3 weeks; format: functional; conditions: 504 h, read-out: TGI
Procedure, shortened: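 Nude mice 6–8 weeks old; 2.5 × 10^6 PC-3/TxR cells with Matrigel injected sc into dorsal flank. […] At about 100 mm3 mice were randomized, n = 7. Drug in 2:1 PEG300/PBS given ip every other day. Caliper volume a × b2 × 0.5. TGI computed from start and end mean volumes relative to the vehicle group.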

[30] = test system: RPMI-7951; assay: Antimigratory activity in human RPMI7951 cells after 18 hrs by wound healing assay; format: functional, cell-based
Procedure, shortened: (§7)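 A375 and RPMI7951 monolayers seeded overnight (200 000 cells/well, triplicate), scratched with a pipet tip, washed, then given medium with 5 or 25 nM compound; untreated control wells. Imaged at 0 h and at 18 h (RPMI7951) or 22 h (A375); wound channel area measured and percent closure calculated. Dunnett's test versus control.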

[31] = test system: A-375; assay: Antimigratory activity in human A375 cells after 22 hrs by wound healing assay; format: functional, cell-based; procedure, shortened: as §7
[32] = test system: PC3-TxR; assay: Antitumor activity against human PC3-TxR cells xenografted in nude mouse assessed as decrease in tumor volume at 15 mg/kg, ip administered every other day for 3 weeks; format: functional, organism-based
Procedure, shortened: (§8)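 Paclitaxel-resistant PC-3/TxR, kept drug-free at least 1 week beforehand, implanted subcutaneously (2.5 × 10^6 cells with Matrigel) in nude mice. Randomized at ~100 mm3 (n = 7). Dosing ip every other day in 2:1 PEG300/PBS. Volume by caliper (a × b2 × 0.5) three times weekly, tumors weighed at end. One-way ANOVA with Dunnett's test versus vehicle.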

[33] = test system: PC3-TxR; assay: Antitumor activity against human PC3-TxR cells xenografted in nude mouse assessed as decrease in tumor weight at 15 mg/kg, ip administered every other day for 3 weeks; format: functional, organism-based; procedure, shortened: as §8
[34] = test system: Mus musculus; assay: Toxicity in nude mouse xenografted with human PC3-TxR cells assessed as decrease in body weight at 15 mg/kg, ip administered every other day for 2 weeks; format: organism-based; conditions: in vivo, 336 h
[35] = test system: PC-3; assay: Antitumor activity against human PC3 cells xenografted in nude mouse assessed as decrease in tumor volume at 15 mg/kg, ip administered every other day for 3 weeks; format: functional, organism-based
Procedure, shortened: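 PC-3 cells (2.5 × 10^6) with Matrigel injected subcutaneously in dorsal flank of nude mice. At ~100 mm3, randomized (n = 8). Dosing ip every other day in 2:1 PEG300/PBS; vehicle PEG300/PBS 1:1. Caliper volume a × b2 × 0.5 three times weekly.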

Compound: COc1ccc2c(c1)CCCN2c1nc(Cl)nc2ncn(C)c12
- IC50 [1]: 39.6 nM
- IC50 [2]: 41.2 nM
- IC50 [3]: 58.9 nM

Compound: COc1ccc2c(c1)CCCN2c1nc(Cl)nc2c1cnn2C
- IC50 [1]: > 1000 nM
- IC50 [2]: > 1000 nM
- IC50 [3]: > 1000 nM

Compound: COc1ccc2c(c1)CCCN2c1nc(C)nc2[nH]ncc12
- IC50 [1]: > 1000 nM
- IC50 [2]: > 1000 nM
- IC50 [3]: > 1000 nM

Compound: COc1cc2c(c(OC)c1OC)-c1ccc(OC)c(=O)cc1[C@@H](NC(C)=O)CC2 [COLCHICINE]
- Activity [4]: 46%
- Activity [5]: 20.7%
- Activity [6]: 42.8%
- Activity [7]: inactive

Compound: COc1ccc2c(n1)CCCN2c1nc(Cl)nc2ncccc12
- IC50 [1]: > 1000 nM
- IC50 [2]: > 1000 nM
- IC50 [3]: > 1000 nM

Compound: COc1ccc2c(c1)CCCN2c1nc(Cl)nc2ccoc12
- IC50 [1]: 3.2 nM
- IC50 [2]: 3.3 nM
- IC50 [3]: 5.1 nM
- t1/2 [8]: 19.2 min
- MTD at 120 h [9]: 30 mg/kg
- inhibition in vivo at 15 mg/kg [10]: 66.5%
- Activity ([11]; 15 mg/kg, in the assay text read “at 15 mg/kg” for “at 30 mg/kg”): Active
- Activity [12]: Active
- Activity [13]: Active
- inhibition [14]: Dose-dependent effect

Compound: COc1ccc2c(c1)CCCN2c1nc(Cl)nc2ncccc12
- IC50 [1]: 5.6 nM
- IC50 [2]: 5.5 nM
- IC50 [3]: 8.2 nM
- t1/2 [8]: 84 min
- inhibition [15]: Active
- inhibition [16]: Active
- inhibition [17]: Active
- Activity [4]: 36.4%
- Activity [18]: 46.4%
- Activity [5]: 16.9%
- Activity [6]: 25.5%
- MTD at 120 h [9]: 50 mg/kg
- inhibition in vivo at 15 mg/kg [10]: 57.1%
- inhibition in vivo at 30 mg/kg [19]: 72.3%
- Activity [20]: Active
- Activity ([11]; 30 mg/kg): Active
- Activity [12]: Active
- Activity [21]: Active
- Activity [13]: Active
- Activity [22]: Active
- IC50 [23]: 12.7 nM
- IC50 [24]: 8.7 nM
- Ratio IC50 [25]: 0.7
- IC50 [26]: 18.3 nM
- IC50 [27]: 19.9 nM
- Ratio IC50 [28]: 1.1
- inhibition in vivo at 30 mg/kg [29]: 55.6%
- Activity [30]: Dose-dependent effect
- Activity [31]: Dose-dependent effect
- inhibition [14]: Dose-dependent effect

Compound: CN(c1ccc2c(c1)OCO2)c1nc(Cl)nc2ncccc12
- IC50 [1]: 162 nM
- IC50 [2]: 164 nM
- IC50 [3]: 179 nM

Compound: CC(=O)O[C@H]1C(=O)[C@@]2(C)[C@H]([C@H](OC(=O)c3ccccc3)[C@]3(O)C[C@H](OC(=O)[C@H](O)[C@@H](NC(=O)c4ccccc4)c4ccccc4)C(C)=C1C3(C)C)[C@]1(OC(C)=O)CO[C@@H]1C[C@@H]2O [PACLITAXEL]
- inhibition in vivo at 15 mg/kg [10]: 76.5%
- Activity [12]: Active
- IC50 [23]: 3.7 nM
- IC50 [24]: 111 nM
- IC50 [27]: > 1000 nM
- Activity [32]: inactive
- Activity [33]: inactive
- Activity [34]: Toxic
- Activity [35]: Active
